Holding throughout (format): functional
The test system of experiment [1] is Serratia marcescens. Kind of experiment: Antibacterial activity against Serratia marcescens IMRU 70 assessed as growth inhibition after 24 hrs by Kirby-Bauer disc diffusion method relative to ampicillin. On the set-up: concentration or dose not given beside the values. The method in brief:
(§1)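 Modified Kirby-Bauer disc diffusion on Mueller-Hinton agar spread with broth culture at about 10^8 cells/ml. Blank 8.0 mm paper discs were impregnated with test solution. Ampicillin discs at the same concentration and solvent served as positive control, and solvent discs as negative control. Plates were incubated at 35–37 °C, and inhibition-zone diameter (mm) was read at 24 h by caliper. % activity index = zone relative to ampicillin.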

The subject of experiment [2] is Proteus mirabilis. Kind of experiment: Antibacterial activity against Proteus mirabilis NCTC 289 assessed as growth inhibition after 24 hrs by Kirby-Bauer disc diffusion method relative to ampicillin. The arrangement: concentration or dose not given beside the values. In a few lines: as §1
On the technique in general: A growth-free zone around the sample is the usual read-out of agar diffusion tests.

Experiment [3] concerns Bacillus cereus. Kind of experiment: Antibacterial activity against Bacillus cereus NCTC 14579 assessed as growth inhibition after 24 hrs by Kirby-Bauer disc diffusion method relative to ampicillin. The method in brief: as §1
For experiment [4], the system named is Staphylococcus aureus. The experiment can be described thus: Antibacterial activity against Staphylococcus aureus NCTC 7447 assessed as growth inhibition after 24 hrs by Kirby-Bauer disc diffusion method relative to ampicillin. The arrangement: concentration or dose not given beside the values. In a few lines: as §1
Experiment [5] deals with Rattus norvegicus. Kind of experiment: Antiinflammatory activity in albino Wistar rat assessed as inhibition of carrageenan-induced paw oedema at 50 mg/kg, po administered 1 hr prior to carrageenan challenge measured at 4 hrs by plethysmometeric analysis relative to control. The method in brief: (§2)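 Albino Wistar rats of either sex (130–150 g), 6 per group, fasted 12 h with water ad libitum. Test compounds were given orally at 50 mg/kg as DMSO solution; controls received 1 ml 20% v/v DMSO. One hour later, 0.1 ml 1% w/v carrageenan in 0.9% saline was injected into the left hind paw plantar region. Plethysmometer volume was read at 0 and 1–4 h. % inhibition = [1 − (Vt/Vc)] × 100.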
In general terms: In the carrageenan paw model, swelling and tenderness develop within hours.

The subject of experiment [6] is Rattus norvegicus. Kind of experiment: Antiinflammatory activity in albino Wistar rat assessed as inhibition of carrageenan-induced paw oedema at 50 mg/kg, po administered 1 hr prior to carrageenan challenge measured at 3 hrs by plethysmometeric analysis relative to control. In a few lines: as §2
Experiment [7] deals with Rattus norvegicus. The experiment can be described thus: Antiinflammatory activity in albino Wistar rat assessed as inhibition of carrageenan-induced paw oedema at 50 mg/kg, po administered 1 hr prior to carrageenan challenge measured at 2 hrs by plethysmometeric analysis relative to control. The method in brief: as §2
In experiment [8] the test system is Rattus norvegicus. The experiment can be described thus: Antiinflammatory activity in albino Wistar rat assessed as inhibition of carrageenan-induced paw oedema at 50 mg/kg, po administered 1 hr prior to carrageenan challenge measured at 1 hr post carrageenan challenge by plethysmometeric analysis relative to control. In a few lines: as §2
For experiment [9], the system named is Serratia marcescens. The experiment can be described thus: Antibacterial activity against Serratia marcescens IMRU 70 assessed as growth inhibition after 24 hrs by Kirby-Bauer disc diffusion method. The method in brief: as §1
The test system of experiment [10] is Proteus mirabilis. Kind of experiment: Antibacterial activity against Proteus mirabilis NCTC 289 assessed as growth inhibition after 24 hrs by Kirby-Bauer disc diffusion method. In a few lines:
as §1

The subject of experiment [11] is Bacillus cereus. Kind of experiment: Antibacterial activity against Bacillus cereus NCTC 14579 assessed as growth inhibition after 24 hrs by Kirby-Bauer disc diffusion method. The method in brief:
as §1

For experiment [12], the system named is Staphylococcus aureus. Kind of experiment: Antibacterial activity against Staphylococcus aureus NCTC 7447 assessed as growth inhibition after 24 hrs by Kirby-Bauer disc diffusion method. The method in brief:
as §1

One may read the inhibition in vivo as the drop in the measured response relative to a control, in per cent. Turning to `Nc1nc(-c2ccc(N3CCOCC3)cc2)cs1`, the Activity_index in experiment [1] is on record as 15.72%; in experiment [2], 9.52%; in [3] it was 17.39%; in experiment [4] it was 20.83%. For the same compound, the inhibition in vivo at 50 mg/kg in [5] is 86.8%; in experiment [6], 75.3%; in experiment [7], 31.7%; in experiment [8], -17%. The “diameter of the inhibition zone (DIZ)” value in experiment [9] was 3 mm; in experiment [10] it was 2 mm; in [11], 4 mm; in experiment [12] it was 5 mm.

In the case of `C/C(=N\NC1=NC(=O)C(C)S1)c1ccc(N2CCOCC2)cc1` (stereo unspecified), the Activity_index in experiment [1] was 10.52%; in [2] it was 9.52%; in experiment [3], 21.74%; in [4], 20.83%. The “diameter of the inhibition zone (DIZ)” value was found to be 2 mm in experiment [9], 2 mm in [10], 5 mm in experiment [11] and 5 mm in experiment [12].

With `C/C(=N\NC1=NCC(=O)S1)c1ccc(N2CCOCC2)cc1`, the Activity_index worked out at 15.72% in [1], 9.52% in [2], 16.67% in [3] and 20.83% in [4]. In addition, the inhibition in vivo at 50 mg/kg in experiment [5] is 78.2%; in experiment [6] it was 63.4%; in experiment [7], 28.6%; in experiment [8], 29.5%. Moreover, the “diameter of the inhibition zone (DIZ)” value in [9] amounted to 3 mm; in [10], 2 mm; in experiment [11], 4 mm; in experiment [12], 5 mm.

For `C/C(=N\Nc1nc(C)cs1)c1ccc(N2CCOCC2)cc1`, the Activity_index is 15.72% in experiment [1], 9.52% in experiment [2], 13.04% in [3] and 20.83% in [4]. The “diameter of the inhibition zone (DIZ)” value in experiment [9] is given as 2 mm; in experiment [10], 2 mm; in [11], 3 mm; in experiment [12], 5 mm.

For `C/C(=N\Nc1nc(-c2ccccc2)cs1)c1ccc(N2CCOCC2)cc1`, the Activity_index worked out at 15.72% in experiment [1], 14.28% in experiment [2], 17.39% in experiment [3] and 16.67% in [4]. The inhibition in vivo at 50 mg/kg was 79.1% in experiment [5], 62.2% in experiment [6], 35% in [7] and -1.6% in experiment [8]. Moreover, the “diameter of the inhibition zone (DIZ)” value in experiment [9] is 2 mm; in [10], 3 mm; in experiment [11], 4 mm; in [12], 4 mm.

As to `C/C(=N\NC1=NC(=N)CS1)c1ccc(N2CCOCC2)cc1`, the Activity_index in experiment [1] was determined as 15.72%; in experiment [2] it was 9.52%; in [3] it was 17.39%; in experiment [4], 20.83%. Also, the “diameter of the inhibition zone (DIZ)” value is recorded as 3 mm in experiment [9], 2 mm in experiment [10], 4 mm in experiment [11] and 5 mm in experiment [12].

On to `C/C(=N/NC(=O)/C(C#N)=C1/SC=C(c2ccccc2)N1c1ccccc1)c1ccc(N2CCOCC2)cc1`, for which the Activity_index in experiment [1] worked out at 15.72%; in [2], 9.52%; in [3] it was 17.39%; in experiment [4], 20.83%. In addition, the “diameter of the inhibition zone (DIZ)” value in experiment [9] amounted to 3 mm; in experiment [10] it was 2 mm; in experiment [11] it was 4 mm; in experiment [12] it was 5 mm.

As to `CC1=C(O)N(c2ccccc2)/C(=C(/C#N)C(=O)N/N=C(/C)c2ccc(N3CCOCC3)cc2)S1`, the Activity_index in experiment [1] stood at 15.72%; in experiment [2] it was 14.28%; in [3], 13.04%; in experiment [4] it was 20.83%. Further, the “diameter of the inhibition zone (DIZ)” value in experiment [9] came to 3 mm; in experiment [10], 3 mm; in experiment [11] it was 3 mm; in [12] it was 5 mm.

Consider `C/C(=N/NC(=O)c1sc(=S)n(-c2ccccc2)c1N)c1ccc(N2CCOCC2)cc1`, for which the Activity_index stood at 15.72% in experiment [1], 9.52% in experiment [2], 13.04% in experiment [3] and 16.67% in experiment [4]. Besides, the “diameter of the inhibition zone (DIZ)” value in [9] was determined as 2 mm; in experiment [10], 2 mm; in experiment [11] it was 3 mm; in experiment [12] it was 4 mm.

On to `C/C(=N/NC(=O)c1sc(=S)n(-c2ccc3ccccc3c2)c1N)c1ccc(N2CCOCC2)cc1`, for which the Activity_index in experiment [1] is 15.72%; in experiment [2] it was 9.52%; in experiment [3], 13.04%; in experiment [4], 20.83%. Further, the “diameter of the inhibition zone (DIZ)” value came to 2 mm in experiment [9], 2 mm in experiment [10], 3 mm in experiment [11] and 5 mm in experiment [12].

For the compound `Cc1ccc(/C=N/c2nc(-c3ccc(N4CCOCC4)cc3)cs2)cc1`, the Activity_index is listed as 15.72% in [1], 9.52% in [2], 17.39% in [3] and 16.67% in experiment [4]. Further, the “diameter of the inhibition zone (DIZ)” value in [9] was 3 mm; in experiment [10], 2 mm; in [11], 4 mm; in experiment [12] it was 4 mm.

For `CC(=O)N(C(C)=O)c1nc(-c2ccc(N3CCOCC3)cc2)cs1`, the Activity_index is 15.72% in experiment [1], 14.28% in experiment [2], 17.39% in experiment [3] and 20.83% in experiment [4]. Further, the “diameter of the inhibition zone (DIZ)” value in [9] is listed as 2 mm; in experiment [10], 3 mm; in experiment [11] it was 4 mm; in experiment [12], 5 mm.

For the compound `C/C(=N/c1nc(-c2ccccc2)cs1)c1ccc(N2CCOCC2)cc1`, the Activity_index in [1] came out at 15.72%; in [2], 14.28%; in experiment [3] it was 17.39%; in [4], 20.83%. Also, the inhibition in vivo at 50 mg/kg is 81.6% in [5], 59.8% in experiment [6], 22.9% in experiment [7] and 27.2% in [8]. The “diameter of the inhibition zone (DIZ)” value in experiment [9] is reported as 2 mm; in [10], 3 mm; in [11] it was 4 mm; in experiment [12], 5 mm.

With `C/C(=N\NC1=NC(=O)CS1)c1ccc(N2CCOCC2)cc1`, the Activity_index was 15.72% in experiment [1], 14.28% in experiment [2], 17.39% in experiment [3] and 16.67% in [4]. Besides, the inhibition in vivo at 50 mg/kg was 35.7% in experiment [5], 29% in experiment [6], -8% in [7] and -58.6% in [8]. Also, the “diameter of the inhibition zone (DIZ)” value in experiment [9] is listed as 3 mm; in experiment [10], 3 mm; in experiment [11] it was 4 mm; in experiment [12] it was 4 mm.

As for `CC1(C)S[C@@H]2[C@H](NC(=O)[C@H](N)c3ccccc3)C(=O)N2[C@H]1C(=O)O` [AMPICILLIN], the “diameter of the inhibition zone (DIZ)” value was determined as 21 mm in experiment [9], 21 mm in experiment [10], 23 mm in experiment [11] and 24 mm in [12].
